Assay results published in PMC12789443 (Nature Communications, 2025).

Tests used:
[1] = test system: E. coli ATCC25922 persister cells; test: Killing efficacy on persister cells; assay type: cell-based; details: ampicillin 8×MIC
E. coli ATCC25922 [2] = test: Mice wound; assay type: in vivo; details: topical, 15 μL of 4 mg/mL every 4 h, 3 times
How it was run: (§1)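 Female ICR mice (6–8 weeks), pentobarbital-anaesthetised (75 mg/kg ip), backs shaved; 6-mm full-thickness punch wounds. Bacteria grown in LB (37 °C, 9 h) and dropped onto wounds in saline: S. aureus 3 × 10^6 or E. coli 1 × 10^8 CFU/mL. Treatment in saline started 24 h post-infection; saline controls. Wound tissue excised 4 h after final application for CFU counts; n = 10.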

S. aureus USA300 LAC [3] = test: In vitro bacterial killing kinetics; assay type: cell-based; details: exponential growth phase; PBGProOx20 2×MIC and 4×MIC, vancomycin 4×MIC
[4] = test system: S. aureus USA300 LAC biofilm; test: Anti-biofilm assay; assay type: cell-based
S. aureus USA300 LAC [5] = test: Mice wound; assay type: in vivo; details: topical, 15 μL of 4 mg/mL every 4 h, 3 times
How it was run: as §1

S. aureus USA300 LAC [6] = test: Mice subcutaneous infection model; assay type: in vivo; details: 4 mg/mL every 12 h, 3 times
S. aureus USA300 LAC [7] = test: Mice meningitis model; assay type: in vivo; details: 40 mg/kg intraperitoneal daily, 6 times; saline 17%
[8] = test system: S. aureus USA300 persister cells; test: Killing efficacy on persister cells; assay type: cell-based; details: ciprofloxacin 10×MIC
[9] = test system: S. aureus-PBGProOx20-P32, S. aureus-ciprofloxacin-P32; test: Cross resistance; assay type: cell-based; details: 0.5×MIC, P32 bacteria tested against antibiotics
E. coli ATCC25922 [10] = test: Mice meningitis model; assay type: in vivo; details: 40 mg/kg intraperitoneal daily, 6 times; saline 17%
E. coli ATCC25922 [11] = test: Drug resistance study; assay type: cell-based; details: continuous treatment at 0.5×MIC
[12] = test system: E. coli-PBGProOx20-P32, E. coli-moxifloxacin-P32; test: Cross resistance; assay type: cell-based; details: 0.5×MIC, P32 bacteria tested against antibiotics
[13] = test system: E. coli ATCC25922 biofilm; test: Anti-biofilm assay; assay type: cell-based

CC1(C)S[C@@H]2[C@H](NC(=O)[C@H](N)c3ccccc3)C(=O)N2[C@H]1C(=O)O [Ampicillin, ampicillin]
persister cell viability under antibiotic [1]: maintained sustained viability

C[C@@H](O)[C@H]1C(=O)N2C(C(=O)O)=C(SCCN=CN)C[C@H]12 [Imipenem, imipenem]
reduction of bacteria in infected wounds (E. coli ATCC25922 [2]): 2.1 logs

CN[C@H](CC(C)C)C(=O)N[C@H]1C(=O)N[C@@H](CC(N)=O)C(=O)N[C@H]2C(=O)N[C@H]3C(=O)N[C@H](C(=O)N[C@H](C(=O)O)c4cc(O)cc(O)c4-c4cc3ccc4O)[C@H](O)c3ccc(c(Cl)c3)Oc3cc2cc(c3O[C@@H]2O[C@H](CO)[C@@H](O)[C@H](O)[C@H]2O[C@H]2C[C@](C)(N)[C@H](O)[C@H](C)O2)Oc2ccc(cc2Cl)[C@H]1O [Vancomycin, vancomycin]
eradication in time-killing kinetics (S. aureus USA300 LAC [3]): unable to eradicate S. aureus
concentration eradicating mature biofilm [4]: poor anti-biofilm activity
reduction of bacteria in infected wounds (S. aureus USA300 LAC [5]): 1.2 logs
reduction of bacterial load in infected skin (S. aureus USA300 LAC [6]): less than 0.5 log CFU/g
survival rate, meningitis (S. aureus USA300 LAC [7]): 50%

O=C(O)c1cn(C2CC2)c2cc(N3CCNCC3)c(F)cc2c1=O [ciprofloxacin]
persister cell viability under antibiotic [8]: maintained sustained viability
cross-resistance of bacteria treated for 32 passages [9]: acquired resistance to four quinolone antibiotics and ampicillin

C[C@@H](O)[C@H]1C(=O)N2C(C(=O)O)=C(S[C@@H]3CN[C@H](C(=O)N(C)C)C3)[C@H](C)[C@H]12 [meropenem]
survival rate, meningitis (E. coli ATCC25922 [10]): 100%

COc1c(N2C[C@@H]3CCCN[C@@H]3C2)c(F)cc2c(=O)c(C(=O)O)cn(C3CC3)c12 [moxifloxacin]
increase in MIC after 32 passages (E. coli ATCC25922 [11]): 32 fold
cross-resistance of bacteria treated for 32 passages [12]: acquired resistance to four quinolone antibiotics and ampicillin

colistin
concentration eradicating mature biofilm [13]: 256 ×MIC
